# Sampled rows, rich in hits. Any-hit rate of the full collection: about 1.7%.
# Runt-CBFb FRET = inhibitors of RUNX1 Runt–CBFb binding, primary screen, biochemical, FRET, Cerulean-Runt, Venus-CBFb, uHTS; Cerulean-Runt/Venus-CBFb FRET ratio 530/480, 1 h; 0.46% of 220,000 active; AID 1496, 2009; inhibition, % at 20 µM;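 active means inhibition over about 50% at 20 µM in the single-dose screen, limit read from the data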;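 further: 0% = DMSO wells and 100% = excess unlabeled CBFb competitor control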
#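 Assay system: Cerulean-Runt domain / Medium: Tris 50 mM pH 7.5, KCl, K2SO4, 0.01% BSA / Timing: protein complex preformed 1 h, compound exposure 1 h, room temperature, dark / Measured by: FRET, excitation 422 nm, emission at 530 and 480 nm / Evaluation: loss of energy transfer signal / Control set: 5 µM unlabeled CBFb as full-inhibition high control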
# Vif inh = HIV Vif self-association inhibitors, primary screen, imaging, HEK293T, single point | HEK293T cells, Vif self-association by quenched fluorescence, 24 h | inhibition, % at 7.49 µM | 0.35% of 340,000 active | AID 602346, 2012; in the data active means inhibition above about 50%, passing the limit was not always enough; inconclusive means no clear call, values can overlap the other calls; inactive means below about 31%
# RanGTP-Imp inh = inhibitors of RanGTP-importin-beta interaction, primary screen, biochemical, FRET, CFP-Ran, YFP-importin-beta, homogeneous; Ran GTPase (GTP-bound) - importin-beta complex; cell-free CFP-Ran/YFP-importin-beta FRET ratio; inhibition, % (concentration not given with the values); 1.1% of 300,000 active; AID 2216, 2009;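 active means more than half of the replicate wells show a fall in the fluorescence ratio signal beyond about 16%, limit read from the data, passing the limit was not always enough; inconclusive means exactly half of the replicate wells pass the set limit; inactive means fewer than half of replicates pass the limit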;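 further: 0% = DMSO wells and 100% = Ran loaded with GDP instead of GTP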
# Runt-SMMHC FRET = inhibitors of RUNX1 Runt–CBFb-SMMHC binding, primary screen, biochemical, FRET, Cerulean-Runt, Venus-CBFb-SMMHC, uHTS. Runt-related transcription factor 1 (Homo sapiens) + Core-binding factor subunit beta …. Cerulean-Runt/Venus-CBFb-SMMHC FRET ratio 530/480, 1 h. inhibition, % at 20 µM. 0.74% of 220,000 active. AID 1434, 2008;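 active means mean inhibition across duplicate retests at 20 µM reaching about 50%, limit read from the data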;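 further: 0% = DMSO wells and 100% = wells with excess untagged CBFb-SMMHC; inhibitors lower the FRET ratio by blocking Runt binding to CBFb-SMMHC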
# Rce1 inh = yeast Rce1p protease inhibitors, primary screen, biochemical, fluorescence, cell-free homogeneous; CAAX prenyl protease 2 (Saccharomyces cerevisiae (strain ATCC 204508 / S288c)), Q03530; yeast membranes, quenched prenylated peptide cleavage fluorescence; calls only; 0.27% of 290,000 active;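 active means fall in fluorescence gain of 50% or more versus controls, with final raw signal at or below 3038400; inconclusive means same 50% fall but final raw signal above 3038400; inactive means fall in fluorescence gain under 50%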;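 further: plate controls were neutral control wells for no effect and wells lacking membranes for full effect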
# Target sequence (Q03530 whole entry, looked up): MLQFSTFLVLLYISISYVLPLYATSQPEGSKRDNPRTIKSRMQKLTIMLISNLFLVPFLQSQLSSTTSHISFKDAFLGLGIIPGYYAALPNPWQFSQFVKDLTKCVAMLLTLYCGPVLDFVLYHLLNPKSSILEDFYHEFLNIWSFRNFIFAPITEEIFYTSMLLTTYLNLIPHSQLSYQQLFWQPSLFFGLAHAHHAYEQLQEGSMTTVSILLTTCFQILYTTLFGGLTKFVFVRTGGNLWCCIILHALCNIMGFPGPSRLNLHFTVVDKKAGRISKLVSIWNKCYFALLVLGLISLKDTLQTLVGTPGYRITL
# An asterisk follows results filed as active; i = inactive; ? = inconclusive; · = not tested or not shown; + = active, no number.
SMILES,Runt-CBFb FRET,Vif inh,RanGTP-Imp inh,Runt-SMMHC FRET,Rce1 inh
CN(CCc1ccccc1)C(=O)c1ccc(NC(=O)Cc2cccc(NC(=O)C3CCN(C(=O)c4ccccc4)CC3)c2)cc1,·,-12,·,·,·
COc1ccc(C2CC(c3ccccc3)=NN2c2ccc(S(N)(=O)=O)cc2)cc1OC (stereo unspecified),2,12,-2,24,i
CC(=O)N1c2ccc([N+](=O)[O-])cc2NC(=O)CC1C (stereo unspecified),-3,13,?,1,+
CN(C)S(=O)(=O)N1CCCN(S(=O)(=O)N(C)C)CC1,-1,66*,4,4,i
COc1ccc(NC(=O)C2(C)Cc3c(-c4ccc(NC(C)=O)cc4)ccnc3O2)cn1 (stereo unspecified),·,11,·,·,·
CCc1c(C)c(C#N)c2nc3ccccc3n2c1NCCN(C)C,16,·,?,26,i
CCOC(=O)C1=C(C)N(c2ccccc2)C(=O)/C1=C\c1ccco1,-2,-8,?,-10,i
CCOC(=O)C1=C(C)N(CCCC(=O)O)C(=O)NC1c1ccccc1OC(=O)c1cccs1 (stereo unspecified),·,·,-1,·,+
CC(=O)Nc1ccc(S(=O)(=O)NN=CCCc2ccccc2)cc1,·,-4,·,·,·
COc1ccc(C(=O)NCC(=O)NCc2ccncc2)cc1,·,23,·,·,·
Cc1nn(C(=O)c2ccco2)c(C)c1Sc1ccc(Br)cc1,-1,·,0,-2,i
CCN1CCN(C(C)CCc2ccccc2)CC1 (stereo unspecified),·,8,1,·,i
CCOC(=O)c1c[nH]c2ccc3ccccc3c2c1=O,·,-7,1,·,i
CCC[C@@H]1CCCC/C=C\CCCC(=O)OCCN1C(=O)OC(C)(C)C,·,-2,·,·,·
COc1ccc(CCN2C(=O)c3cccnc3C2=O)cc1OC,-3,56*,6,4,i
Cc1cccn2c(=O)c3cc(C(=O)NCc4ccco4)c(=N)n(C(C)C)c3nc12,19,-14,154*,60*,i
CCCC(=O)NC1=C(Cl)C(=O)c2ccccc2C1=O,·,98*,·,·,·
CN(Cc1ccccc1F)Cc1cc(=O)oc2cc(O)c(Cl)cc12,·,7,67*,·,i
Cc1ccc(C)c(NC(=O)/C(C#N)=C/c2cn(CC(=O)NCc3ccco3)c3ccccc23)c1,-47,11,98*,44,i
O=C(O)C(=O)Nc1ncn[nH]1,·,4,·,·,·
Nc1c(C(=O)OCC2CCCO2)c2nc3ccccc3nc2n1C1CCCCC1 (stereo unspecified),24,·,0,67*,i
CCOC(=O)c1c2ccc(OCC(=O)NN)cc2n2ccccc12,21,3,66*,86*,i
CCOC(=O)c1c2ccc(OCC(=O)N/N=C/c3ccc(C)cc3)cc2n2ccccc12,-4,2,29*,78,i
C[C@H]1COc2c(N3CCN(C)CC3)c(F)cc3c(=O)c(C(=O)O)cn1c23,0,-9,-1,-7,+
CCOc1ccc(S(=O)(=O)/N=C(/Nc2ccc(C)c(S(=O)(=O)N3CCOCC3)c2)c2ccccc2)cc1,·,-4,·,·,·
SMILES,Runt-CBFb FRET,Vif inh,RanGTP-Imp inh,Runt-SMMHC FRET,Rce1 inh
COc1ccc(CCNC(=O)c2cc(-c3ccncc3)nc3c(Cl)cccc23)cc1OC,-8,-4,4,4,i
COC(=O)C1=CN(Cc2ccc(OC)c(OC)c2)C=C(C(=O)OC)C1c1cccc(OC)c1OC,·,3,73*,·,i
c1ccc(C2=NN(c3ccccc3)C(c3ccco3)C2)cc1 (stereo unspecified),6,11,-7,3,i
COc1ccccc1CNC(=O)c1cccc(S(=O)(=O)N2CCCC2)c1,·,-13,·,·,·
O=[N+]([O-])c1cc(-c2cccnc2)n[nH]1,·,4,·,·,·
N#C/C(=C\c1ccccc1Cl)C(=O)Nc1ccccn1,·,5,44*,·,i
CCN1CCc2c(sc(NC(=S)NC(=O)c3ccco3)c2C(N)=O)C1,12,5,163*,58*,i
N#CC1=C(N)Oc2cc(O)ccc2C1c1cccnc1 (stereo unspecified),-8,·,38*,-18,·
c1ccc(Nc2ccc3c4c(cccc24)CC3)cc1,-3,111*,-17,-1,i
COc1ccc(OC)c(NC(=O)CSc2nnc(-c3ccco3)o2)c1,·,4,-1,·,i
CCN1/C(=C2/SC(=S)N(NC(C)=O)C2=O)Sc2ccc(OC)cc21,·,71*,34*,·,i
O=C(CSc1n[nH]c(=O)[nH]c1=O)N/N=C/C=C\c1ccccc1,83*,7,0,-6,i
N#Cc1ccc2sn(-c3ccccc3)c(=O)c2c1,·,-6,·,·,·
COC(=O)C1=CN(Cc2ccc(OC)c(OC)c2)C=C(C(=O)OC)C1c1ccc(O)cc1,·,-3,?,·,i
CCOc1ccccc1C(=O)N(Cc1ccccc1)Cc1cc2cc3c(cc2[nH]c1=O)OCCO3,·,5,-7,·,i
CCOc1ccc2nc(N3CCOCC3)nc(C)c2c1,74*,7,58*,79*,i
COc1ccc(OCC(=O)Nc2cccc(-c3nc4ccccc4[nH]3)c2)cc1,-2,6,31*,2,i
COC(=O)c1sc(-c2ccc(C(C)(C)C)cc2)cc1NC(=O)COCC(=O)O,8,·,3,14,i
O=C(NC(c1ccccc1)c1ccc2ccccc2n1)C1CCN(Cc2ccc(Cl)c(Cl)c2)CC1 (stereo unspecified),·,4,·,·,·
O=C1/C(=C/c2cccnc2)SC(=S)N1Cc1ccco1,·,-7,·,·,·
S=c1nc[nH]c2c1cnn2-c1ccccc1,23,0,8,4,+
O=C(CSc1nnc(CNc2ccc(F)cc2)o1)c1ccccc1,·,62*,0,·,i
COc1ccc(NC(=O)CN2C(=O)NC(c3ccccc3)(c3ccccc3)C2=O)cc1OC,·,-2,31*,·,i
N=c1c(C(=O)NC2CCCC2)cc2c(=O)n3ccccc3nc2n1CC1CCCO1 (stereo unspecified),·,-55,174*,·,i
N=c1c(S(=O)(=O)c2ccccc2)cc2c(=O)n3ccccc3nc2n1C1CCCC1,·,29,144*,·,i
COc1ccc(N=Cc2c(O)n(-c3cccc(C)n3)c(=O)c3ccccc23)cc1,-10,4,14,7,i
CCOC(=O)c1cc(CC)sc1NC(=O)COC(=O)C1CCC1,·,13,-3,·,i
O=C1/C(=C/c2cccc([N+](=O)[O-])c2)Oc2cc(O)ccc21,·,-5,?,·,i

# Compound activity deposited in PubChem by several laboratories.
